According to ChEMBL document CHEMBL4014336 (J Med Chem, 2017):

Test system: not listed separately
Experiment: Metabolic stability in human liver microsomes assessed as parent compound remaining after 10 mins
Type: ADME, microsome
Details: liver microsomes, read-out: Stability
Method in brief: (§1)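 Parent compound remaining after a 10 min incubation with human, mouse or rat liver microsomes.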

With `O=C(CC1(c2ccccn2)C2CC3CC1CC(C2)C3O)N1CC(O)C1` (racemic) as the molecule, how does the remaining at 10 min read?
The remaining at 10 min was 100%.

For `Cc1cccc(C2(CC(=O)N3CC(O)C3)C3CC4CC2CC(C3)C4O)c1` (racemic), which remaining at 10 min is on record?
The remaining at 10 min was 84%.

For `O=C(CC1(c2cccnc2)C2CC3CC1CC(C2)C3O)N1CC(O)C1` (racemic), which remaining at 10 min is on record?
The remaining at 10 min was 86%.

With `O=C(CC1(c2cccc(Cl)c2)C2CC3CC1CC(C2)C3O)N1CC(O)C1` (racemic) as the molecule, how does the remaining at 10 min read?
Its remaining at 10 min is 85%.

For `N#CC1C2CC3CC1CC(C2)C3(CC(=O)N1CC(O)C1)c1ccc(F)cc1` (racemic), which remaining at 10 min is on record?
Its remaining at 10 min is 53%.

Which remaining at 10 min does the source give for `O=C(CC1(c2ccc(-c3ccncc3)cc2)C2CC3CC1CC(C2)C3O)N1CC(O)C1` (racemic) here?
Its remaining at 10 min is 28%.

With `O=C(CC1(c2ccc(F)cc2)C2CC3CC1CC(O)(C3)C2)N1CC(O)C1` (stereo not given) as the molecule, how does the remaining at 10 min read?
Its remaining at 10 min is 100%.

Which remaining at 10 min does the source give for `COc1ccc(C2(CC(=O)N3CC(O)C3)C3CC4CC2CC(C3)C4O)cc1` (racemic) here?
Its remaining at 10 min is 98%.

Which remaining at 10 min does the source give for `O=C(CC1(c2ccc(C(F)(F)F)cc2)C2CC3CC1CC(C2)C3O)N1CC(O)C1` (racemic) here?
The remaining at 10 min was 57%.

Which remaining at 10 min does the source give for `O=C(CC1(c2ccncc2)C2CC3CC1CC(C2)C3O)N1CC(O)C1` (racemic) here?
Its remaining at 10 min is 92%.

For `O=C(CC1(C2CCCCC2)C2CC3CC1CC(C2)C3O)N1CC(O)C1` (racemic), which remaining at 10 min is on record?
The remaining at 10 min was 100%.

With `CC1(O)C2CC3CC(C2)C(CC(=O)N2CC(O)C2)(c2ccc(F)cc2)C1C3` (racemic) as the molecule, how does the remaining at 10 min read?
The remaining at 10 min was 41%.

With `O=C(CC1(c2ccc(F)cc2)C2CC3CC1CC(F)(C3)C2)N1CC(O)C1` (stereo not given) as the molecule, how does the remaining at 10 min read?
The remaining at 10 min was 38 to 69%.

For `N#Cc1ccc(C2(CC(=O)N3CC(O)C3)C3CC4CC2CC(C3)C4O)cc1` (racemic), which remaining at 10 min is on record?
The remaining at 10 min was 100%.

With `O=C(CC1(c2ccc(Cl)cc2)C2CC3CC1CC(C2)C3O)N1CC(O)C1` (racemic) as the molecule, how does the remaining at 10 min read?
The remaining at 10 min was 81%.

For `NC(=O)C1C2CC3CC1CC(C2)C3(CC(=O)N1CC(O)C1)c1ccc(F)cc1` (racemic), which remaining at 10 min is on record?
Its remaining at 10 min is 100%.

Which remaining at 10 min does the source give for `O=C(CC1(c2ccc(-c3ccc(F)cc3)cc2)C2CC3CC1CC(C2)C3O)N1CC(O)C1` (racemic) here?
Its remaining at 10 min is 39%.

Test system: not listed separately
Experiment: Metabolic stability in mouse liver microsomes assessed as parent compound remaining after 10 mins
Type: ADME, microsome
Details: liver microsomes, read-out: Stability
Method in brief: as §1

For `O=C(CC1(c2ccccn2)C2CC3CC1CC(C2)C3O)N1CC(O)C1` (racemic), which remaining at 10 min is on record?
Its remaining at 10 min is 93%.

With `Cc1cccc(C2(CC(=O)N3CC(O)C3)C3CC4CC2CC(C3)C4O)c1` (racemic) as the molecule, how does the remaining at 10 min read?
Its remaining at 10 min is 54%.

For `O=C(CC1(c2cccnc2)C2CC3CC1CC(C2)C3O)N1CC(O)C1` (racemic), which remaining at 10 min is on record?
Its remaining at 10 min is 58%.

Which remaining at 10 min does the source give for `O=C(CC1(c2cccc(Cl)c2)C2CC3CC1CC(C2)C3O)N1CC(O)C1` (racemic) here?
The remaining at 10 min was 66%.

With `N#CC1C2CC3CC1CC(C2)C3(CC(=O)N1CC(O)C1)c1ccc(F)cc1` (racemic) as the molecule, how does the remaining at 10 min read?
The remaining at 10 min was 47%.

Which remaining at 10 min does the source give for `O=C(CC1(c2ccc(-c3ccncc3)cc2)C2CC3CC1CC(C2)C3O)N1CC(O)C1` (racemic) here?
The remaining at 10 min was 42%.

With `O=C(CC1(c2ccc(F)cc2)C2CC3CC1CC(O)(C3)C2)N1CC(O)C1` (stereo not given) as the molecule, how does the remaining at 10 min read?
Its remaining at 10 min is 80 to 100%.

With `COc1ccc(C2(CC(=O)N3CC(O)C3)C3CC4CC2CC(C3)C4O)cc1` (racemic) as the molecule, how does the remaining at 10 min read?
Its remaining at 10 min is 71%.

For `O=C(CC1(c2ccc(C(F)(F)F)cc2)C2CC3CC1CC(C2)C3O)N1CC(O)C1` (racemic), which remaining at 10 min is on record?
Its remaining at 10 min is 71%.

Which remaining at 10 min does the source give for `O=C(CC1(c2ccncc2)C2CC3CC1CC(C2)C3O)N1CC(O)C1` (racemic) here?
The remaining at 10 min was 94%.

With `O=C(CC1(C2CCCCC2)C2CC3CC1CC(C2)C3O)N1CC(O)C1` (racemic) as the molecule, how does the remaining at 10 min read?
Its remaining at 10 min is 24%.

For `CC1(O)C2CC3CC(C2)C(CC(=O)N2CC(O)C2)(c2ccc(F)cc2)C1C3` (racemic), which remaining at 10 min is on record?
The remaining at 10 min was 17%.

With `O=C(CC1(c2ccc(F)cc2)C2CC3CC1CC(F)(C3)C2)N1CC(O)C1` (stereo not given) as the molecule, how does the remaining at 10 min read?
Its remaining at 10 min is 13 to 38%.

With `N#Cc1ccc(C2(CC(=O)N3CC(O)C3)C3CC4CC2CC(C3)C4O)cc1` (racemic) as the molecule, how does the remaining at 10 min read?
Its remaining at 10 min is 87%.

With `O=C(CC1(c2ccc(Cl)cc2)C2CC3CC1CC(C2)C3O)N1CC(O)C1` (racemic) as the molecule, how does the remaining at 10 min read?
The remaining at 10 min was 73%.

For `NC(=O)C1C2CC3CC1CC(C2)C3(CC(=O)N1CC(O)C1)c1ccc(F)cc1` (racemic), which remaining at 10 min is on record?
The remaining at 10 min was 99%.

For `O=C(CC1(c2ccc(-c3ccc(F)cc3)cc2)C2CC3CC1CC(C2)C3O)N1CC(O)C1` (racemic), which remaining at 10 min is on record?
Its remaining at 10 min is 10%.

Test system: not listed separately
Experiment: Metabolic stability in rat liver microsomes assessed as parent compound remaining after 10 mins
Type: ADME, microsome
Details: liver microsomes, read-out: Stability
Method in brief: as §1

With `O=C(CC1(c2ccccn2)C2CC3CC1CC(C2)C3O)N1CC(O)C1` (racemic) as the molecule, how does the remaining at 10 min read?
Its remaining at 10 min is 90%.

For `Cc1cccc(C2(CC(=O)N3CC(O)C3)C3CC4CC2CC(C3)C4O)c1` (racemic), which remaining at 10 min is on record?
The remaining at 10 min was 22%.

With `O=C(CC1(c2cccnc2)C2CC3CC1CC(C2)C3O)N1CC(O)C1` (racemic) as the molecule, how does the remaining at 10 min read?
Its remaining at 10 min is 92%.

Which remaining at 10 min does the source give for `O=C(CC1(c2cccc(Cl)c2)C2CC3CC1CC(C2)C3O)N1CC(O)C1` (racemic) here?
The remaining at 10 min was 37%.

Which remaining at 10 min does the source give for `N#CC1C2CC3CC1CC(C2)C3(CC(=O)N1CC(O)C1)c1ccc(F)cc1` (racemic) here?
Its remaining at 10 min is 27%.

For `O=C(CC1(c2ccc(-c3ccncc3)cc2)C2CC3CC1CC(C2)C3O)N1CC(O)C1` (racemic), which remaining at 10 min is on record?
The remaining at 10 min was 53%.

With `O=C(CC1(c2ccc(F)cc2)C2CC3CC1CC(O)(C3)C2)N1CC(O)C1` (stereo not given) as the molecule, how does the remaining at 10 min read?
The remaining at 10 min was 82 to 85%.

With `COc1ccc(C2(CC(=O)N3CC(O)C3)C3CC4CC2CC(C3)C4O)cc1` (racemic) as the molecule, how does the remaining at 10 min read?
Its remaining at 10 min is 70%.

For `O=C(CC1(c2ccc(C(F)(F)F)cc2)C2CC3CC1CC(C2)C3O)N1CC(O)C1` (racemic), which remaining at 10 min is on record?
The remaining at 10 min was 0%.

Which remaining at 10 min does the source give for `O=C(CC1(c2ccncc2)C2CC3CC1CC(C2)C3O)N1CC(O)C1` (racemic) here?
Its remaining at 10 min is 100%.

With `O=C(CC1(C2CCCCC2)C2CC3CC1CC(C2)C3O)N1CC(O)C1` (racemic) as the molecule, how does the remaining at 10 min read?
Its remaining at 10 min is 14%.

For `CC1(O)C2CC3CC(C2)C(CC(=O)N2CC(O)C2)(c2ccc(F)cc2)C1C3` (racemic), which remaining at 10 min is on record?
The remaining at 10 min was 23%.

With `O=C(CC1(c2ccc(F)cc2)C2CC3CC1CC(F)(C3)C2)N1CC(O)C1` (stereo not given) as the molecule, how does the remaining at 10 min read?
The remaining at 10 min was 5 to 9%.

Which remaining at 10 min does the source give for `N#Cc1ccc(C2(CC(=O)N3CC(O)C3)C3CC4CC2CC(C3)C4O)cc1` (racemic) here?
Its remaining at 10 min is 95%.

For `O=C(CC1(c2ccc(Cl)cc2)C2CC3CC1CC(C2)C3O)N1CC(O)C1` (racemic), which remaining at 10 min is on record?
The remaining at 10 min was 58%.

For `NC(=O)C1C2CC3CC1CC(C2)C3(CC(=O)N1CC(O)C1)c1ccc(F)cc1` (racemic), which remaining at 10 min is on record?
The remaining at 10 min was 92%.

Which remaining at 10 min does the source give for `O=C(CC1(c2ccc(-c3ccc(F)cc3)cc2)C2CC3CC1CC(C2)C3O)N1CC(O)C1` (racemic) here?
The remaining at 10 min was 5%.

Biological target: T1, Nuclear receptor subfamily 1 group I member 2 (Homo sapiens, UniProt O75469)
T1 sequence (O75469 whole entry): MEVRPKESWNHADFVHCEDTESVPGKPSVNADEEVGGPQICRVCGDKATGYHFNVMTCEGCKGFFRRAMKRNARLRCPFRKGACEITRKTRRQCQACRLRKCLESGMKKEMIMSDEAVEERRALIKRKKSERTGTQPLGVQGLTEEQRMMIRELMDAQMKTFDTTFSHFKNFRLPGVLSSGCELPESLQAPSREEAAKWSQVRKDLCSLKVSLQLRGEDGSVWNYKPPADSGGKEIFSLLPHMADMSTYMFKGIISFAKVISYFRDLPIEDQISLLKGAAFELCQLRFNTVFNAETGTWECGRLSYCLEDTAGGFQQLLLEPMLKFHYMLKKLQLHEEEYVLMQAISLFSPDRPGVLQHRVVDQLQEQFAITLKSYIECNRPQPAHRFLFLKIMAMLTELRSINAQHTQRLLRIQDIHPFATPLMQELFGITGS
Experiment: Activation of PXR (unknown origin)
Type: ADME
Details: not given
Method in brief: (§2)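 PXR transactivation assay; EC50 and maximal activation (Ymax, % of control) reported.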

For `O=C(CC1(c2ccc(F)cc2)C2CC3CC(C2)CC1C3)N1CC(O)C1` (stereo not given), which EC50 is on record?
Its EC50 is 6.7 µM.

Which EC50 does the source give for `O=C(CC1(c2ccc(F)cc2)C2CC3CC1CC(O)(C3)C2)N1CC(O)C1` (stereo not given) here?
Its EC50 is over 50 µM.

With `CC1(O)C2CC3CC(C2)C(CC(=O)N2CC(O)C2)(c2ccc(F)cc2)C1C3` (racemic) as the molecule, how does the EC50 read?
The EC50 was over 50 µM.

Which EC50 does the source give for `O=C(CC1(c2ccc(F)cc2)C2CC3CC1CC(F)(C3)C2)N1CC(O)C1` (stereo not given) here?
The EC50 was over 25 µM.

Biological target: PXR (Homo sapiens, UniProt O75469)
Experiment: Activation of PXR (unknown origin) relative to control
Type: ADME
Details: not given
Method in brief: as §2

With `O=C(CC1(c2ccc(F)cc2)C2CC3CC(C2)CC1C3)N1CC(O)C1` (stereo not given) as the molecule, how does the Emax read?
Its Emax is 37%.

Test system: Cynomolgus monkey
Experiment: In vivo inhibition of 11beta-HSD1 in non-fasting diet-induced obese cynomolgus monkey assessed as decrease in corticosterone excursion in plasma pretreated via oral gavage for 30 mins followed by DHC administration measured up to 60 mins by enzyme immunosorbent assay
Type: functional
Details: Macaca fascicularis
Method in brief: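 Cynomolgus monkeys given test compound at a predetermined time before the experiment, chosen from its pharmacokinetics. Substrate DHC (rodent substrate, used in place of cortisone) given afterwards. Blood sampled at various times. Design otherwise similar to the mouse DHC challenge.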

With `O=C(O)CC1(c2ccc(F)cc2)C2CC3CC(C2)CC1C3` (stereo not given) as the molecule, how does the ED50 read?
The ED50 was 0.3 mg/kg.

Test system: Cynomolgus monkey
Experiment: Toxicity in cynomolgus monkey assessed as HPA axis activation by measuring increase in DHEA level at 10 mg/kg for 7 days
Type: organism-based, Macaca fascicularis
Details: in vivo, 168 h

With `O=C(O)CC1(c2ccc(F)cc2)C2CC3CC(C2)CC1C3` (stereo not given) as the molecule, how does the Activity read?
The Activity was “Toxic”.

Test system: Cynomolgus monkey
Experiment: Toxicity in cynomolgus monkey assessed as HPA axis activation by measuring increase in DHEAS level at 10 mg/kg for 7 days
Type: organism-based, Macaca fascicularis
Details: in vivo, 168 h

For `O=C(O)CC1(c2ccc(F)cc2)C2CC3CC(C2)CC1C3` (stereo not given), which Activity is on record?
Its Activity is “Toxic”.

Test system: Cynomolgus monkey
Experiment: Toxicity in cynomolgus monkey assessed as HPA axis activation by measuring increase in cortisol level at 10 mg/kg for 7 days
Type: organism-based, Macaca fascicularis
Details: in vivo, 168 h

Which Activity does the source give for `O=C(O)CC1(c2ccc(F)cc2)C2CC3CC(C2)CC1C3` (stereo not given) here?
The Activity was “Toxic”.
